# Results of several laboratories.
# Protocols differ between the studies behind these lines.
# Read-out: enzyme activity
# Action: inhibitor
# NUAK1: NUAK family SNF1-like kinase 1 (NUAK1, Homo sapiens, UniProt O60285)
# DYRK1B: Dual specificity tyrosine-phosphorylation-regulated kinase 1B (DYRK1B, Homo sapiens, UniProt Q9Y463)
# Rock2: Rho-associated protein kinase 2 (Rock2, Rattus norvegicus, UniProt Q62868)
SMILES,target,technique,tested at,remaining activity
Cc1nn(CC(F)(F)F)cc1Nc1ncc(C2CC2)c(NCCCNC(=O)C2CCC2)n1,NUAK1,radiometric,1 µM,82%
O=C(O)c1ccc2c(c1)nc(NCCc1cccc(Cl)c1)c1ccncc12,DYRK1B,radiometric,1 µM,112%
O=C(NCCCNc1nc(Nc2cccc(NC(=O)N3CCCC3)c2)ncc1Br)C1CCC1,"Inhibitor of nuclear factor kappa-B kinase subunit epsilon (IKBKE, Homo sapiens, UniProt Q14164)",radiometric,1 µM,-2%
Cc1cnc(NC2CCOCC2)nc1-n1cnc(C(=O)NC(CN)c2cc(F)cc(Cl)c2)c1 (stereo not drawn),Rock2,radiometric,1 µM,25%
Cc1nn(CC(F)(F)F)cc1Nc1ncc(C2CC2)c(NCc2ccc(S(N)(=O)=O)cc2)n1,NUAK1,radiometric,1 µM,97%
COc1cccc(CCNc2nc3cc(C(=O)O)ccc3c3cncnc23)c1,"Dual specificity tyrosine-phosphorylation-regulated kinase 3 (DYRK3, Homo sapiens, UniProt O43781)",radiometric,1 µM,28%
CCCOc1ccc(OC)c(F)c1C(=O)c1ccc(C(=O)N[C@@H]2CNC[C@H]2NC(=O)c2ccc3[nH]ncc3c2)cc1,Rock2,,10 µM,-1%
Cc1ccc(C(=O)Nc2ccc(CN3CCN(C)CC3)c(C(F)(F)F)c2)cc1C#Cc1cnc2cccnn12,"Mitogen-activated protein kinase kinase kinase 15 (MAP3K15, Homo sapiens, UniProt Q6ZN16)",,23.5 nM,67%
COc1cccc(Nc2nc3cc(C(=O)O)ccc3c3cnccc23)c1,DYRK1B,radiometric,1 µM,35%
